Molecules are shown by their SMILES.

What all share (format): cell-based
For assay [1], the target named is T1, Prostaglandin G/H synthase 2 (Mus musculus, UniProt Q05769).
T1 sequence (Q05769 whole entry): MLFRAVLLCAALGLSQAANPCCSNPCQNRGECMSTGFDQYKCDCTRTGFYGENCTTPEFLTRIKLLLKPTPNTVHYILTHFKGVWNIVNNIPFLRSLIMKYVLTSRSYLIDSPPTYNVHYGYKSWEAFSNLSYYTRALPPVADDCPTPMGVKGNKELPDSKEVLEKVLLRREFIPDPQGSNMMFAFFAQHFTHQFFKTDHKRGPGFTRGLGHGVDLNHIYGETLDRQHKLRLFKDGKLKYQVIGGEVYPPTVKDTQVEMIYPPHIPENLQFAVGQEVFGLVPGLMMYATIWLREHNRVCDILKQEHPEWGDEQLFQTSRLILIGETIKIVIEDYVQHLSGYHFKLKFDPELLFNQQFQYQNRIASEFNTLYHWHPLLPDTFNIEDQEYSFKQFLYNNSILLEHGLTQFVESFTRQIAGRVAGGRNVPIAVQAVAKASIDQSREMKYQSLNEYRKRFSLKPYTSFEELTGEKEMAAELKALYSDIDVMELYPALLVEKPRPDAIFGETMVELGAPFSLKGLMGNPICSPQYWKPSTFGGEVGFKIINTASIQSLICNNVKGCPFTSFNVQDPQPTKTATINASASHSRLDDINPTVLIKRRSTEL
The assay can be described thus: Inhibition of COX2-mediated PGE2 production in LPS-induced mouse J774 cells by radioimmunoassay. The gist of the method: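 J774 murine macrophages stimulated 24 h with E. coli LPS (10 µg/mL) to induce COX-2, with or without compound (0.01–10 μM). Supernatant PGE2 measured by RIA; percent inhibition against controls. Triplicate wells, mean of three experiments; IC50 from sigmoidal variable-slope fit.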

Assay [2] addresses T2, Prostaglandin G/H synthase 1 (Mus musculus, UniProt P22437).
T2 sequence (P22437 whole entry): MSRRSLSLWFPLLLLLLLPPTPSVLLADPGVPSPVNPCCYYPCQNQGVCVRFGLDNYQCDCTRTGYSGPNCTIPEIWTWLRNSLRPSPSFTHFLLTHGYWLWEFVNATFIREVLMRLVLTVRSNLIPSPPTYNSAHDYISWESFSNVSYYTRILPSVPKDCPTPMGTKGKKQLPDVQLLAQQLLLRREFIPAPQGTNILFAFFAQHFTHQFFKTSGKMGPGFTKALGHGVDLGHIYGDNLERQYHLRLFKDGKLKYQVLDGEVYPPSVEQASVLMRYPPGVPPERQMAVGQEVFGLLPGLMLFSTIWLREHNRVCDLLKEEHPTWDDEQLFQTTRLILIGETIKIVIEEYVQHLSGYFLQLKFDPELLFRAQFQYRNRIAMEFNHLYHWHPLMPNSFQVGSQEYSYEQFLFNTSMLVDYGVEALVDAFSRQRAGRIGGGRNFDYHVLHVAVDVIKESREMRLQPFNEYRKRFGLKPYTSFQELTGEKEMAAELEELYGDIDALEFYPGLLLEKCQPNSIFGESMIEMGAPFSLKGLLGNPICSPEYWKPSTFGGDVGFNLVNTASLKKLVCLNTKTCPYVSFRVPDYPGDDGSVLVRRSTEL
The assay can be described thus: Inhibition of COX1-mediated PGE2 production in mouse J774 cells preincubated for 15 mins measured after 30 mins by radioimmunoassay. The gist of the method: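 Murine J774 macrophages in DMEM/10% FBS, adhered 2 h at 37 °C. […] Supernatant PGE2 measured by RIA. Triplicate wells, mean of three experiments; IC50 by sigmoidal variable-slope fit.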

In assay [3] the target is T3, Prostaglandin G/H synthase 2 (Mus musculus) (UniProt Q05769).
T3 sequence (whole entry): T1 sequence (Q05769 whole entry)
Briefly: Inhibition of COX2-mediated PGE2 production in LPS-induced mouse J774 cells by radioimmunoassay relative to control. More on the design: concentration or dose not given beside the values. To be noted: concentration not given here. The method, boiled down:
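J774 cells, cultured as for the COX-1 assay, were stimulated 24 h with E. coli LPS (10 µg/mL) to induce COX-2, with or without compound at 0.01–10 μM. Supernatant PGE2 was measured by RIA as % inhibition versus control, triplicate wells, mean of three experiments. IC50 came from a sigmoidal variable-slope dose-response fit.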

For assay [4], the target named is T4, Prostaglandin G/H synthase 1 (Mus musculus) (UniProt P22437).
T4 sequence (whole entry): T2 sequence (P22437 whole entry)
The assay can be described thus: Inhibition of COX1-mediated PGE2 production in mouse J774 cells at 10 uM preincubated for 15 mins measured after 30 mins by radioimmunoassay relative to control. The gist of the method: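 Murine J774 macrophages in DMEM with 10% FBS, glutamine, HEPES, pyruvate and antibiotics, adhered 2 h at 37 °C in 5% CO2. Medium was refreshed, cells were pretreated with compound for 15 min, then given 15 μM arachidonic acid for 30 min at 37 °C. PGE2 in supernatant was measured by RIA as % inhibition versus control, triplicate wells, mean of three experiments.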

For the next assay, the system named is J774. Briefly: Selectivity index, ratio of IC50 for COX1-mediated PGE2 production to IC50 for COX2-mediated PGE2 production in mouse J774 cells. The gist of the method: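 Ratio of the COX-1 IC50 to the COX-2 IC50, both from PGE2 RIA in J774 cells. For COX-1, cells were given compound for 15 min, then 15 μM arachidonic acid for 30 min; lower concentrations (0.01–1 μM) were tested when warranted. For COX-2, cells were given LPS 10 µg/mL for 24 h with compound at 0.01–10 μM. IC50 came from a sigmoidal variable-slope fit.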

For the molecule `Cc1c(C(N)C(=O)OCCCCO[N+](=O)[O-])cc(-c2ccc(S(C)(=O)=O)cc2)n1-c1cccc(F)c1` (stereo not given), the IC50 (as a rule, the concentration needed to halve the response being measured) in assay [1] is 1410 nM; in assay [2] it was > 10000 nM. In addition, the inhibition – broadly, how much of the control response was suppressed – in assay [3] amounted to 59%; in assay [4], 15%. Further, the Ratio IC50 with J774 is > 7.09.

Consider `Cc1c(C(N)C(=O)OCCCCO)cc(-c2ccc(S(C)(=O)=O)cc2)n1-c1ccc(F)cc1` (stereo not given), for which the results for the IC50 in assay [1] and in assay [2] were 220 nM and > 10000 nM, respectively. The inhibition is 100% in assay [3] and 10% in assay [4]. Also, in the assay on J774, the Ratio IC50 is > 45.5.

As for `Cc1c(C(N)C(=O)OCCCCO)cc(-c2ccc(S(C)(=O)=O)cc2)n1-c1cccc(F)c1` (stereo not given), the values for the IC50 in assay [1] and in assay [2] were 1500 nM and > 10000 nM, respectively. In addition, the inhibition in assay [3] came to 100%; in assay [4], 23%. Moreover, the Ratio IC50 in the assay on J774 was > 6.67.

For `Cc1c(C(N)C(=O)OCCCO)cc(-c2ccc(S(C)(=O)=O)cc2)n1-c1cccc(F)c1` (stereo not given), the IC50 in assay [1] was 1190 nM; in assay [2] it was > 10000 nM. The inhibition in assay [3] stood at 79%; in assay [4], 30%. Also, the Ratio IC50 with J774 was > 8.4.
